Active and inactive are the calls of the source. No cut-off for these calls is given here.
What was measured:
[1] = Half life in Sprague-Dawley rat at 100 mg/kg, ig measured after 0.083 to 36 hrs by LC-MS/MS analysis; assay type: ADME, organism-based; conditions: in vivo, po
In short: (§1)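 SD rats (200 ± 20 g) randomized to three groups; single intragastric dose of 100 mg/kg or vehicle (0.5% CMC-Na). Tail-vein blood (0.5 mL) drawn at 0.083, 0.25, 0.5, 1, 2, 4, 8, 12, 24 and 36 h. Plasma separated by centrifugation at 2000 rpm for 10 min, frozen at -80 °C, then quantified by LC-MS/MS.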

[2] = target: T1, Retinoic acid receptor RXR-alpha (Homo sapiens) (UniProt P19793); assay: In-vivo activation of RXRalpha in BALB/c mouse xenografted with human KM12C cells assessed as effect on PCNA protein expression at 100 mg/kg, ig dosed daily for 15 days by immunohistochemistry analysis; assay type: functional, organism-based
T1 sequence (whole entry): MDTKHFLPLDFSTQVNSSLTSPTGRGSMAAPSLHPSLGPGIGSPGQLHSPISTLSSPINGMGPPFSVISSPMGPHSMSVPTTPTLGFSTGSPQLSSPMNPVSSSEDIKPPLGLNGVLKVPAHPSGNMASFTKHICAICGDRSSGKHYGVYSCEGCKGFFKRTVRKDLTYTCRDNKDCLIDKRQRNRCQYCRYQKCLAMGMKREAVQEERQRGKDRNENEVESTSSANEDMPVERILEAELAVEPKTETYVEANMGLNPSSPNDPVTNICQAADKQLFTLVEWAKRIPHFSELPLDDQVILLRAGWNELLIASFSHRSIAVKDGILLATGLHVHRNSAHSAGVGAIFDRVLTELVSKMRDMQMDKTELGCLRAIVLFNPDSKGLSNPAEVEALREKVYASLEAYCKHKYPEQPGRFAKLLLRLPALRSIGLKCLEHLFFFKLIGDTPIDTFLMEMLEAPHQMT

[3] = Toxicity in BALB/c mouse xenografted with human KM12C cells assessed as effect on biochemical parameter by measuring IBIL level at 100 mg/kg, ig dosed daily for 15 days by automatic chemistry analyzer based analysis (reference value: 0.55 +/- 0.096 umol/L); assay type: organism-based; conditions: in vivo, po, 360 h
[4] = target: T1, Retinoic acid receptor RXR-alpha (Homo sapiens); assay: Activation of RXRalpha (unknown origin) expressed in human SW620 cells co-expressing beta-catenin and c-Cbl assessed as induction of beta-caten interaction with c-Cbl at 40 to 80 uM incubated for 15 hrs by mammalian two-hybrid assay; assay type: cell-based; conditions: SW-620
In short: (§2)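 Mammalian two-hybrid: cells co-transfected by lipofection with pBIND-β-catenin/S33Y plus pACT-RXRα (RXRα–β-catenin) or pACT-c-Cbl (β-catenin–c-Cbl); 20 h after transfection, compound added for 15 h; cells lysed in passive lysis buffer, 4 °C, 1 h; firefly and Renilla luciferase read by dual-luciferase kit.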

[5] = target: T1, Retinoic acid receptor RXR-alpha (Homo sapiens); assay: Activation of RXRalpha in human KM12C cells assessed as reduction in c-Myc protein expression at 25 to 50 uM incubated for 15 hrs by Western blot analysis; assay type: cell-based
[6] = system: HCT-116; assay: Inhibition of cell proliferation of human HCT116 cells incubated for 15 hrs by MTT assay; assay type: functional, cell-based; conditions: HCT-116, 15 h
In short: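 Cells plated at 1×10⁴ per well, incubated overnight at 37 °C, then exposed to a concentration series for 15 h. MTT (5 mg/mL stock) added for 4 h at 37 °C. Formazan dissolved in DMSO and absorbance read at 570 nm. IC50 derived from the dose-response curve.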

[7] = MRT (infinity) in Sprague-Dawley rat at 100 mg/kg, ig measured after 0.083 to 36 hrs by LC-MS/MS analysis; assay type: ADME, organism-based; conditions: in vivo, po; in short: as §1
[8] = Toxicity in BALB/c mouse xenografted with human KM12C cells assessed as effect on biochemical parameter by measuring TBIL level at 100 mg/kg, ig dosed daily for 15 days by automatic chemistry analyzer based analysis (reference value: 0.28 +/- 0.024 umol/L); assay type: organism-based; conditions: in vivo, po, 360 h
[9] = target: T1, Retinoic acid receptor RXR-alpha (Homo sapiens); assay: Activation of RXRalpha in human HCT116 cells assessed as reduction in Cdc2 protein expression at 30 to 60 uM incubated for 15 hrs by Western blot analysis; assay type: cell-based; conditions: HCT-116
[10] = target: T1, Retinoic acid receptor RXR-alpha (Homo sapiens); assay: Activation of RXRalpha in human SW620 cells assessed as reduction in c-Myc protein expression at 40 to 80 uM incubated for 15 hrs by Western blot analysis; assay type: cell-based; conditions: SW-620
[11] = target: T1, Retinoic acid receptor RXR-alpha (Homo sapiens); assay: Activation of RXRalpha in human KM12C cells assessed as inhibition of Wnt/beta-catenin-dependent transcriptional activity at 25 to 50 uM incubated for 15 hrs by TOP/FOP luciferase assay; assay type: cell-based
In short: (§3)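 TOP/FOP reporter: cells co-transfected by lipofection with pRL-TK plus TOPflash or FOPflash; compound added 20 h after transfection for 15 h; passive lysis at 4 °C, 1 h; firefly and Renilla luciferase measured by dual-luciferase assay.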

[12] = target: T1, Retinoic acid receptor RXR-alpha (Homo sapiens); assay: In-vivo activation of RXRalpha in BALB/c mouse xenografted with human KM12C cells assessed as reduction in c-Myc protein expression at 100 mg/kg, ig dosed daily for 15 days by Western blot analysis; assay type: functional, organism-based
In short: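 KM12C cells (1×10^6 per mouse in 100 μL HBSS) injected subcutaneously into both flanks of nude mice; after seven days, randomized to three groups, dosed intragastrically once daily for 15 days with vehicle (CMC-Na) or 100 mg/kg compound; mice euthanized and tumors removed for analysis.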

[13] = target: T1, Retinoic acid receptor RXR-alpha (Homo sapiens); assay: Activation of RXRalpha in human KM12C cells assessed as reduction in c-Myc mRNA expression at 25 to 50 uM incubated for 15 hrs by real-time PCR analysis; assay type: cell-based
[14] = target: T1, Retinoic acid receptor RXR-alpha (Homo sapiens); assay: Activation of RXRalpha in human KM12C cells assessed as increase in p21 (WAF1/CIP1) protein expression at 25 to 50 uM incubated for 15 hrs by Western blot analysis; assay type: cell-based
[15] = target: T1, Retinoic acid receptor RXR-alpha (Homo sapiens); assay: Activation of RXRalpha in human SW620 cells assessed as inhibition of Wnt/beta-catenin-dependent transcriptional activity at 40 to 80 uM incubated for 15 hrs by TOP/FOP luciferase assay; assay type: cell-based; conditions: SW-620; in short: as §3
[16] = system: KM12C; assay: Antitumor activity against human KM12C cells xenografted in BALB/c mouse assessed as inhibition of tumor growth at 100 mg/kg, ig dosed daily for 15 days relative to control; assay type: functional; conditions: po, 360 h, read-out: TGI
In short: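 Nude mice received subcutaneous injections of KM12C cells (1×10⁶ in 100 μL HBSS) into both flanks. After seven days, tumour-bearing mice (80–200 mm³) were randomized into three groups. Daily intragastric dosing at 100 mg/kg, or CMC-Na vehicle, for 15 days. Tumours then excised and weighed; inhibition rate calculated versus vehicle.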

[17] = target: T1, Retinoic acid receptor RXR-alpha (Homo sapiens); assay: Activation of RXRalpha (unknown origin) expressed in human KM12C cells co-expressing beta-catenin and c-Cbl assessed as induction of beta-caten interaction with c-Cbl at 25 to 50 uM incubated for 15 hrs by mammalian two-hybrid assay; assay type: cell-based; in short: as §2
[18] = Toxicity in BALB/c mouse xenografted with human KM12C cells assessed as effect on biochemical parameter by measuring total cholesterol level at 100 mg/kg, ig dosed daily for 15 days by automatic chemistry analyzer based analysis (reference value: 2.32 +/- 0.11 mmol/L); assay type: organism-based; conditions: in vivo, po, 360 h
[19] = target: T1, Retinoic acid receptor RXR-alpha (Homo sapiens); assay: Activation of RXRalpha in human SW620 cells assessed as reduction in Cdc2 protein expression at 40 to 80 uM incubated for 15 hrs by Western blot analysis; assay type: cell-based; conditions: SW-620

Compound | half-life [1] [h] | Activity [2] | Activity [3] [µmol/L] | Activity [4] | Activity [5] | IC50 [6] [µM] | MRT inf [7] [h] | Activity [8] [µmol/L] | Activity [9] | Activity [10] | Activity [11] | Activity [12] | Activity [13] | Activity [14] | Activity [15] | inhibition in vivo at 100 mg/kg [16] [%] | Activity [17] | Activity [18] [mmol/L] | Activity [19]
COc1ccc2cc3[n+](cc2c1OC)CCc1cc2c(cc1-3)OCO2.[Cl-] [BERBERINE CHLORIDE] | 29 | Active | 0.4 | Active | Active | 83.1 | 31.5 | 0.26 | Active | Active | Active | Active | Active | Active | Active | 33.6 | Active | 2.35 | Active
COc1ccc2c(c1)CC[n+]1cc3c(OC)cccc3cc1-2.[Cl-] | 11.6 | Active | 0.52 | Active | Active | 27.2 | 15.7 | 0.21 | Active | Active | Active | Active | Active | Active | Active | 69.1 | Active | 2.49 | Active
